High-throughput results (PubChem)
Tb hexokinase: Trypanosoma brucei hexokinase 1 inhibitors, primary screen, biochemical, G6PDH-coupled NADH absorbance, MLSCN library; hexokinase 1 [Trypanosoma brucei]; recombinant TbHK1, G6PDH-coupled NADH A340; inhibition, % at 10 µM; 0.11% of 220,000 active; AID 1430, 2008;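 active = inhibition of 50% or more in the single-dose primary screen; inactive = inhibition below 50%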
bCat nuc transl: modulators of beta-catenin nuclear translocation, primary screen, imaging, HeLa cells, immunofluorescence, high-content. nuclear translocation activity, % at 5 µM. 0.3% of 190,000 active. AID 1665, 2009;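 active = nuclear translocation activity above 50% at 5 µM, with a well cell count of 50 or more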;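 also: per-cell ratio of nuclear to cytoplasmic median beta-catenin stain intensity; plate controls were DMSO negative control for no effect and GSK-3 inhibitor IX positive control for full effect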
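Test system: human HeLa cell line; Doses: 5 µM primary, 0.02–20 µM confirmation; Incubation: 24 h compound exposure, 37°C; Detection: beta-catenin immunofluorescence imaging with DAPI; Read-out: beta-catenin nuclear/cytoplasmic ratio, % activation.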
Efa HMGR inh: inhibitors of E. faecalis class II HMGR, primary screen, biochemical, Enterococcus faecalis; purified E. faecalis HMGR, NADPH absorbance 340 nm kinetic; inhibition, % at 10 µM; 0.41% of 190,000 active; AID 1066, 2008;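 active = inhibition above a set limit, the median over all tested compounds plus 3 SD, cut at about 9.5% in these data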;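 also: enzyme runs in reverse so mevalonate oxidation gives rising NADPH absorbance; 0% = complete reaction with DMSO and 100% = background rate lacking mevalonate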
MT stabilizer: microtubule stabilizers in HeLa cells, primary screen, imaging, high-content imaging. HeLa tubulin immunostaining HCS, 24 h; share of cells brighter than vehicle mean+2SD. % tubulin-high responders, % at 10 µM. 0.83% of 200,000 active;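 active = plate Z-score above 3 for both tubulin-high and condensed-nucleus cell shares, with cell loss under 80%, at 10 µM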;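 also: anti alpha tubulin signal scored within the nucleus-defined area of each cell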
EP2 modulator: EP2 receptor modulators, cAMP readout, primary screen, cell-based, HTRF cAMP, PGE2 stimulation. Prostaglandin E2 receptor EP2 subtype (Homo sapiens), P43116. induction, % at 25 µM. AID 940, 2007. 0.83% of 260,000 active. EP2-expressing cells, cAMP HTRF FRET, PGE2 co-stimulation;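 active = compounds whose cAMP rise, as percent of the full-agonist control response, exceeds 60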;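 also: rat C6 glioma line stably carrying human EP2 under a CMV promoter; the protocol text gives 20 µM as final concentration; 100% = response of wells given 1 µM PGE2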
Target sequence (P43116 whole entry, looked up): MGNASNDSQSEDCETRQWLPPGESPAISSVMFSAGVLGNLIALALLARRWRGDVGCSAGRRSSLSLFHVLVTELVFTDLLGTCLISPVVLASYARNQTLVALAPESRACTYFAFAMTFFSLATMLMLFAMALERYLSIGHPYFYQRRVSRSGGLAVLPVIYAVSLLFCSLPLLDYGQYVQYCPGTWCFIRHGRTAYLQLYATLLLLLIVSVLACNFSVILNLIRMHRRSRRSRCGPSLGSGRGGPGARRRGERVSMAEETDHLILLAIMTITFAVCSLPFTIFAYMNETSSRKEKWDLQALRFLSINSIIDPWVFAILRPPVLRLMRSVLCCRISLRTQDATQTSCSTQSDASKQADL
PGE2 EP2 inh: human EP2 receptor antagonists, primary screen, TR-FRET cAMP, C6 glioma cells. Prostaglandin E2 receptor EP2 subtype (Homo sapiens), P43116. inhibition, % at 25 µM. C6 glioma cells expressing human EP2; cells stimulated with saturating PGE2. 0.52% of 260,000 active;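 active = percent inhibition above 40 after rounding to a whole number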;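 also: rat C6 glioma host cells with rolipram phosphodiesterase inhibitor present; the protocol text gives 20 µM as final concentration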
The depositor's hits bear a star; . = no result shown. This is a sample that favours compounds with a hit; in the whole collection about 2.4% have one here.

SMILES	Tb hexokinase	bCat nuc transl	Efa HMGR inh	MT stabilizer	EP2 modulator	PGE2 EP2 inh
CC(=O)Nc1ccccc1N(C)S(=O)(=O)c1ccc(C)cc1	2	5	0	47*	28	1
CC(=O)Nc1ccc(CN2CCc3c([nH]c4ccccc34)C2c2ccccn2)cc1 (stereo not given)	-10	1	1	9.9*	-36	6
O=C(/C=C/c1ccco1)Nc1sc2c(c1C(=O)O)CCC2	5	2	0	2	-4	6
CC(=O)OCC(=O)[C@@]1(O)CC[C@H]2[C@@H]3CCC4=CC(=O)CC[C@]4(C)[C@H]3[C@@H](O)C[C@@]21C	2	-7	-1	2	2	10
COc1ccc(OC)c(-c2csc(NC(=O)C3COc4ccccc4O3)n2)c1 (stereo not given)	1	0	0	2	24	5
Cc1ccc2c(c1)-c1c(ssc1=S)C(C)(C)N2C(=O)CSc1nncn1C	-8	0	5	3	25	14
CCN1CCc2c(sc(NC(=S)NC(=O)/C=C/c3ccccc3)c2C(N)=O)C1	.	.	.	.	-177	84*
COc1ccc(CSC(=N)N)cc1[N+](=O)[O-]	-2	.	3	4	10	16
Cc1ccccc1NC(=O)c1oc2ccccc2c1C	.	.	.	.	-51	11
CCOC(=O)c1c2ccc(OCC(=O)N/N=C/c3ccccc3C(F)(F)F)cc2n2ccccc12	-10	-7	1	33*	3	20
Cc1ccc(-c2cc(C(=O)N/N=C/C(Br)=C/c3ccccc3)n[nH]2)o1	-20	5	-3	12*	-21	7
Cn1c(=O)c2[nH]c([C@@H]3CC(=O)C[C@H](c4nc5c([nH]4)c(=O)n(C)c(=O)n5C)N3)nc2n(C)c1=O	.	.	.	.	18	46*
COc1ccc(/C=N/Nc2nc(Nc3ccccc3)nc(N3CCCC3)n2)cc1	-3	-1	11*	3	-27	7
FC(F)(F)c1nnc2ccc(N3CCOCC3)nn12	-5	2	-4	1	37	17
CCOC(=O)c1cc(-c2ccccc2)sc1NC(=O)CC	-12	7	-5	4	23	8
CC1(C)Cc2nc3sc4c(=O)n(CC(=O)NCc5ccco5)cnc4c3cc2CO1	-3	1	-1	32*	19	4
COC(=O)c1cc(C(=O)N2CCN(c3cccc(C)c3C)CC2)cc([N+](=O)[O-])c1	-3	91*	-6	15*	19	4
CCN(CC)CC[n+]1ccc2c(C)c3[nH]c4ccc(O)cc4c3c(C)c2c1	.	.	.	.	7	44*
Clc1ccc(/C=N/NC(=Nc2ccccc2)c2ccccn2)c(Cl)c1	-9	0	2	1	61*	.
COc1ccc(CNC(=O)Cn2nc3c4ccccc4nc(C4CC4)n3c2=O)cc1	.	.	.	.	-3	7
COC(=O)c1ccc(S(=O)(=O)N(Cc2cc3ccc(C)cc3[nH]c2=O)C2CCCC2)cc1	.	.	.	.	32	13
COc1ccc(-c2n[nH]c(C)c2-c2cnn(-c3ccccc3)c2)c(O)c1	-1	-2	1	4	12	8
COc1ccccc1NC(=O)COC(=O)/C=C/c1ccccc1[N+](=O)[O-]	-1	-2	-9	3	-37	5
O=C(NC1CCCCC1)C1CCN(S(=O)(=O)N2CCCCCC2)CC1	-1	0	0	4	-4	6
NC(N)=NC(N)=Nc1c(F)c(F)c(F)c(F)c1F	.	.	.	.	-122	64*
SMILES	Tb hexokinase	bCat nuc transl	Efa HMGR inh	MT stabilizer	EP2 modulator	PGE2 EP2 inh
c1ccc(CCN2CCC3(CC2)Nc2ccccc2-n2cccc23)cc1	.	.	.	.	-31	9
Cc1cccc(C(=O)Nc2nc(C)c(C(=O)Nc3ccc4c(c3)CCC4)s2)c1	-9	.	1	43*	-20	8
CC(=O)NCCn1c(SCC(=O)NCCC2=CCCCC2)nc2ccccc2c1=O	4	3	-11	7	-27	7
Cc1cc([N+](=O)[O-])nn1CC(=O)Nc1ccc(F)cc1	-4	-1	11*	3	-20	8
Cc1ccc(NCC(=O)N=Nc2c(O)[nH]c3ccc([N+](=O)[O-])cc23)cc1	-39	-2	.	.	-13	18
COc1cccc(OC)c1-c1nn2c(-c3cc(-c4ccccc4)n[nH]3)nnc2s1	-17	37	-2	40*	2	12
CC(CC(C)C(=O)N1CCOCCOCCOCC1)C(=O)O (stereo not given)	.	.	.	.	-4	6
C[N+]1=C(/C=C/Nc2ccccc2Cl)C(C)(C)c2ccccc21	-28	0	-6	5	-24	8
Cc1ccc(Cl)cc1NC(=O)CSC1=NCCS1	.	.	.	.	-18	7
COc1cc(/C=N/n2cnc3scc(-c4cccs4)c3c2=O)cc(OC)c1OC	-12	2	-7	30*	40	2
CC(NC(=O)/C(=C\c1ccco1)NC(=O)c1ccccc1Br)C(=O)O (stereo not given)	-17	0	10*	5	25	3
CCCSc1nc2c(c(=O)[nH]c(=O)n2C)n1Cc1cccc(C)c1	.	.	.	.	70*	9
COc1ccc2nc(SCC(=O)Nc3cccc4ccccc34)c(C#N)cc2c1	.	.	.	.	28	27
Nc1nc2c(s1)CCc1c-2cnn1-c1ccccc1	39	5	3	16	-23	40*
Cc1cccc(NC(=O)C(C#N)Cc2cccnc2)c1C (stereo not given)	.	.	.	.	-11	12
O=C1N/C(=N\N=C\c2cccs2)SC1Cc1cccc(Cl)c1Cl (stereo not given)	-28	60*	-8	13	-3	4
NC(N)=NC(N)=Nc1ccccc1	.	.	.	.	0	7
O=C(CC1CCCCC1)N1CCC[C@@H](Cn2nc(-c3cccs3)ccc2=O)C1	.	.	.	.	-71	6
C[C@@]12CCC(=O)C=C1CC[C@H]1[C@H]2[C@@H](O)C[C@]2(C)[C@@H]1CC[C@@]2(O)C(=O)COC(=O)C1CCCC1	.	.	.	.	-6	50*
CCC(C(=O)OC(C)C)n1cnc2sc3c(c2c1=O)CCC(C)C3 (stereo not given)	.	.	.	.	29	5
CSc1nc(-c2ccccc2)c2cc(Cl)ccc2n1	1	-1	-5	2	62*	7
CCOC(=O)c1oc2ccc(OC)cc2c1CSc1ccccn1	.	.	.	.	62*	18
C/C(=N\NC1=NCCN1)c1cn(C2=NCCN2)nc1C	.	.	.	.	8	49*
Cc1c(C#N)c(NC(=O)CCl)n(Cc2cccs2)c1C	0	4	1	40*	-16	3
